Source: ChEMBL document CHEMBL1149657, “Benzylamine histamine H(3) antagonists and serotonin reuptake inhibitors” (Bioorg Med Chem Lett, 2007)
pKi: −log10 of the molar value.

What was measured:
[1] = Drug level in rat brain at 10 mg/kg, po after 1 hr; format: ADME, organism-based; parameters: dose 10 mg/kg, route oral; conditions: read-out: Drug uptake
[2] = Plasma concentration in rat at 10 mg/kg, po after 6 hrs; format: ADME, organism-based; parameters: dose 10 mg/kg, route oral
[3] = Plasma concentration in rat at 10 mg/kg, po after 1 hr; format: ADME, organism-based; parameters: dose 10 mg/kg, route oral
[4] = Drug level in rat brain at 10 mg/kg, po after 6 hrs; format: ADME, organism-based; parameters: dose 10 mg/kg, route oral; conditions: read-out: Drug uptake
[5] = Plasma concentration in rat at 10 mg/kg, po after 3 hrs; format: ADME, organism-based; parameters: dose 10 mg/kg, route oral
[6] = Drug level in rat brain at 10 mg/kg, po after 3 hrs; format: ADME, organism-based; parameters: dose 10 mg/kg, route oral; conditions: read-out: Drug uptake
[7] = biological target: Sodium-dependent serotonin transporter (Homo sapiens, UniProt P31645); assay: Binding affinity to human SERT
[8] = biological target: Sodium-dependent dopamine transporter (Homo sapiens, UniProt Q01959); assay: Binding affinity to human DAT
Summary of the method: (§1)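 Human NET and DAT Ki values from one experiment run in triplicate.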

[9] = biological target: Sodium-dependent noradrenaline transporter (Homo sapiens, UniProt P23975); assay: Binding affinity to human NET; summary of the method: as §1
[10] = biological target: Histamine H3 receptor (Homo sapiens, UniProt Q9Y5N1); assay: Binding affinity to human histamine H3 receptor
[11] = biological target: Sodium-dependent serotonin transporter (Rattus norvegicus, UniProt P31652); assay: Binding affinity to rat SERT
Sequence of Sodium-dependent serotonin transporter (Rattus norvegicus, UniProt P31652) (P31652 whole entry): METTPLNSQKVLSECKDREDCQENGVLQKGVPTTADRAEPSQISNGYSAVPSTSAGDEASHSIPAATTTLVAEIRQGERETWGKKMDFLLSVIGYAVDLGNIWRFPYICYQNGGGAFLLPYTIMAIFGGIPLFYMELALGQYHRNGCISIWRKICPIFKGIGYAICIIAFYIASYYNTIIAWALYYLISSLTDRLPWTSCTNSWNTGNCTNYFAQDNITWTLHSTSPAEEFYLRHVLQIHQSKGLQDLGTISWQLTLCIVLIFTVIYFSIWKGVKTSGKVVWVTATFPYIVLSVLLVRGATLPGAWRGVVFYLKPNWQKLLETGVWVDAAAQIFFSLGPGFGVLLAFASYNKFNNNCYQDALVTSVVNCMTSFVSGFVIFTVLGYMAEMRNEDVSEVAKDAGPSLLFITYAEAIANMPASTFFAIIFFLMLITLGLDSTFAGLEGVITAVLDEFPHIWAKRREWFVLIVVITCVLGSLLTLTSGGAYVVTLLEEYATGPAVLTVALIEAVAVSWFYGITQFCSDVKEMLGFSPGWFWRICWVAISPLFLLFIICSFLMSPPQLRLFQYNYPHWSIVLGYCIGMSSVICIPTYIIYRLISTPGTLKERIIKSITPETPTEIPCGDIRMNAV

Sequence of Sodium-dependent serotonin transporter (Homo sapiens, UniProt P31645) (P31645 whole entry): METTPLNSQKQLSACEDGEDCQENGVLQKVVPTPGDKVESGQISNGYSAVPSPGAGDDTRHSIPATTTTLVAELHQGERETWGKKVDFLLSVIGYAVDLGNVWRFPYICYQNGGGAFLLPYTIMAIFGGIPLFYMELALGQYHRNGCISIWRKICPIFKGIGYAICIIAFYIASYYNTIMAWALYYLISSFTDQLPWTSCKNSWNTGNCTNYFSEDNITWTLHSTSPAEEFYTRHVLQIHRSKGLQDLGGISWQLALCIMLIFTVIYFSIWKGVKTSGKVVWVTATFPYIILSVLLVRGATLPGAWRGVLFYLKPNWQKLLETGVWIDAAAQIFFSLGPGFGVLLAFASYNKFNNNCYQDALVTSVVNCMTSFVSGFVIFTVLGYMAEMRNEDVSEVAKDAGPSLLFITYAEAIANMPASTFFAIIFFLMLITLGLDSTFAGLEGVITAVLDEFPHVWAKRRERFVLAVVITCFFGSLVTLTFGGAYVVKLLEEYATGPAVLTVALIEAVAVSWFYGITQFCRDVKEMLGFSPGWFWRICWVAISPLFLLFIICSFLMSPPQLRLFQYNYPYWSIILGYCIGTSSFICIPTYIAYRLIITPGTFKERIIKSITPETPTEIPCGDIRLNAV
Sequence of Sodium-dependent noradrenaline transporter (P23975 whole entry): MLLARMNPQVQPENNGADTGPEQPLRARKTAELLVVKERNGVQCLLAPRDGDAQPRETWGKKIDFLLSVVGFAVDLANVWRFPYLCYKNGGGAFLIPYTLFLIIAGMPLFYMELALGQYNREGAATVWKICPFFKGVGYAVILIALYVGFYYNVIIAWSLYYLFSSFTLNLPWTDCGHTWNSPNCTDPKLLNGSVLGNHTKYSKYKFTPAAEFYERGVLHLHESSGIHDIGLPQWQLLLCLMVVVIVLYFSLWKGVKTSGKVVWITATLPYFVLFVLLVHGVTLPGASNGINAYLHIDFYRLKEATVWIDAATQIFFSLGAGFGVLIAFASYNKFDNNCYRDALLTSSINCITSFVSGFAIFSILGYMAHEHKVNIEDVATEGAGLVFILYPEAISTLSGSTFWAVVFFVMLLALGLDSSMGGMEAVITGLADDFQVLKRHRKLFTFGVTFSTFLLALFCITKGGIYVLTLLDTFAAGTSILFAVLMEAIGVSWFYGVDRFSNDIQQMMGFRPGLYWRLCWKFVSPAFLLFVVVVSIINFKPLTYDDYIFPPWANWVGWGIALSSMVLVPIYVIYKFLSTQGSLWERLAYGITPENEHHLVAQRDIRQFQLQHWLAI
Sequence of Sodium-dependent dopamine transporter (Q01959 whole entry): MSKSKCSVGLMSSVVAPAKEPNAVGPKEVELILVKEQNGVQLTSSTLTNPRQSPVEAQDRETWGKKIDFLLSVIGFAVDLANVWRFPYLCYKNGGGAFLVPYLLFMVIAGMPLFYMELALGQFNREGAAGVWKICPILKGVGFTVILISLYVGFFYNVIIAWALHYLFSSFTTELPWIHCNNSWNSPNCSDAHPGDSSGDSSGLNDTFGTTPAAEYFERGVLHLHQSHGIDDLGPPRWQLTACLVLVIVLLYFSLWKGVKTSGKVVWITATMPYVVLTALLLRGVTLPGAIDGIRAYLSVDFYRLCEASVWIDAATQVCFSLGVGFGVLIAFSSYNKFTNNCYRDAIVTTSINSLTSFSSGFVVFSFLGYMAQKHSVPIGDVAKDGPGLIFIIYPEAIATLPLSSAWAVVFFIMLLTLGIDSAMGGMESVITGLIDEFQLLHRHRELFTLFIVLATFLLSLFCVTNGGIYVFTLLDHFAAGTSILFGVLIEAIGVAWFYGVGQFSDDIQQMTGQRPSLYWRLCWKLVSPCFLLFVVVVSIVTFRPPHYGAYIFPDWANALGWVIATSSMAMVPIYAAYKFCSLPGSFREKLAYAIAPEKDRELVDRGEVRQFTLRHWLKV
Sequence of Histamine H3 receptor (Q9Y5N1 whole entry): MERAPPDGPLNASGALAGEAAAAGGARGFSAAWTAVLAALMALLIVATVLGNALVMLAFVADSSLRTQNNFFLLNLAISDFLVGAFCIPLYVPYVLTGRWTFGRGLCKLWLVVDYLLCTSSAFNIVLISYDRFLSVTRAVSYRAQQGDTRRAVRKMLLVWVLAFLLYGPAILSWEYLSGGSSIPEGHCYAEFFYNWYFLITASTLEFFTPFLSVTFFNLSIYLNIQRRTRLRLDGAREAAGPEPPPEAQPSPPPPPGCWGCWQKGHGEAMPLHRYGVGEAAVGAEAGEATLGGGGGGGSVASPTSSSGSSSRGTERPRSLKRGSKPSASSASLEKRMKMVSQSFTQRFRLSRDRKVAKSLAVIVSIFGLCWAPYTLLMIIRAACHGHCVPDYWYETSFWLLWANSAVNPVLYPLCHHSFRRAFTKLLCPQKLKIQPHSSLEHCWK

Row | SMILES | concentration at 1 h [1] [nM] | concentration at 6 h [2] [nM] | concentration at 1 h [3] [nM] | concentration at 6 h [4] [nM] | concentration at 3 h [5] [nM] | concentration at 3 h [6] [nM] | pKi [7] | pKi [8] | pKi [9] | pKi [10] | pKi [11]
1 | CNCc1cc(C#CCCNC2CC2)ccc1Oc1ccc(SC)cc1 | 120 | 27 | 17 | 520 | 32 | 320 |  |  |  |  | 
2 | CNCc1cc(C#CCCN2CCNC(=O)C2)ccc1Oc1ccc(SC)cc1 |  |  |  |  |  |  | 8.89 |  |  |  | 
3 | CNCc1cc(C#CCCN2CCSCC2)ccc1Oc1ccc(SC)cc1 | 87 | 250 | 45 | 10 | 360 | 360 |  |  |  |  | 
4 | CNCc1cc(C#CCCN(C)C2CC2)ccc1Oc1ccc(SC)cc1 | 200 | 12 | 39 | 240 | 24 | 220 |  | 6.40 | 6.60 |  | 
5 | CCN(CC)CCCOc1cc2c(cn1)C(c1ccc(Cl)c(Cl)c1)CN(C)C2 (stereo not given) |  |  |  |  |  |  | 7.59 |  |  | 8.15 | 
6 | CNCc1cc(C#CCCN2CCC(F)CC2)ccc1Oc1ccc(SC)cc1 | 44 | 10 | 23 | 130 | 8 | 63 |  | 6.72 | 7.02 |  | 
7 | CNCc1cc(Br)ccc1Oc1ccc(SC)cc1 |  |  |  |  |  |  | 8.77 |  |  | 5.05 | 9.30
8 | COc1ccc([C@@H]2CN(C)Cc3cc(OCCCN4CCC(F)CC4)ccc32)cc1 |  |  |  |  |  |  | 8.57 |  |  |  | 

More lines, now with the values ahead:

Row | concentration at 1 h [1] [nM] | concentration at 6 h [2] [nM] | concentration at 1 h [3] [nM] | concentration at 6 h [4] [nM] | concentration at 3 h [5] [nM] | concentration at 3 h [6] [nM] | pKi [7] | pKi [8] | pKi [9] | pKi [10] | pKi [11] | SMILES
9 | 370 | 110 | 53 | 3560 | 120 | 1860 |  |  |  |  |  | CNCc1cc(C#CCCN2CCOCC2)ccc1Oc1ccc(Cl)c(C(F)(F)F)c1
10 |  |  |  |  |  |  |  | 6.00 | 6.62 |  |  | CNCc1cc(C#CCCN2CCOCC2)ccc1Oc1ccc(SC)c(C)c1
11 |  |  |  |  |  |  |  | 6.15 | 6.54 |  |  | CNCc1cc(C#CCCN2CCOCC2)ccc1Oc1ccc(SC)cc1
12 | 2370 | 270 | 180 | 10100 | 230 | 5130 |  |  |  |  |  | CNCc1cc(C#CCCN2CCOCC2)ccc1Oc1cccc(Cl)c1
13 | 1380 | 28 | 68 | 1660 | 40 | 1700 |  |  |  |  |  | CNCc1cc(C#CCCN2CCOCC2)ccc1Oc1ccc(Cl)cc1
14 | 270 | 8 | 30 | 400 | 18 | 440 |  |  |  |  |  | CNCc1cc(C#CCCN2CCOCC2)ccc1Oc1ccc(F)cc1Cl
15 | 1770 | 150 | 240 | 5400 | 310 | 4650 |  |  |  |  |  | CNCc1cc(C#CCCN2CCOCC2)ccc1Oc1ccc(C(F)(F)F)cc1
16 | 820 | 48 | 110 | 1870 | 91 | 1420 |  |  |  |  |  | CNCc1cc(C#CCCN2CCOCC2)ccc1Oc1cccc(F)c1
